Source: BindingDB's records for doi:10.1021/jm0303608 (University of Florida, 2004)

Columns and labels:
Melanocortin receptor 4 = Melanocortin receptor 4 (Mus musculus, UniProt P56450); test: Effective concentration against mouse melanocortin MC4 receptor
Summary of the method: (§1)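 HEK-293 cells stably expressing the mouse receptor (calcium phosphate transfection, G418 1 mg/mL selection) were transfected with 4 μg CRE/β-galactosidase reporter. EC50 came from nonlinear least-squares fit; at least three independent experiments.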

Melanocortin receptor 3 = Melanocortin receptor 3 (Mus musculus, UniProt P33033); test: Effective concentration against mouse Melanocortin 3 receptor; summary of the method: as §1
Sequence of Melanocortin receptor 3 (P33033 whole entry): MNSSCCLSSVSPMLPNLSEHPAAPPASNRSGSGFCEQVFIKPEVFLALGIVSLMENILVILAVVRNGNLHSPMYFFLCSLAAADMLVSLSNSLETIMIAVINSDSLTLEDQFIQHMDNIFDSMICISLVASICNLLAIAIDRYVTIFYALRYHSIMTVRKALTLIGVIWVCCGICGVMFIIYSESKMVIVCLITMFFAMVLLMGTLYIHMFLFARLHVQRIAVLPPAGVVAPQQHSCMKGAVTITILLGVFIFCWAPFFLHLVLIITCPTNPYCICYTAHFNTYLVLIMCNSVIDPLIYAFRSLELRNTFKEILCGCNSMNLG

Sequence of Melanocortin receptor 4 (P56450 whole entry): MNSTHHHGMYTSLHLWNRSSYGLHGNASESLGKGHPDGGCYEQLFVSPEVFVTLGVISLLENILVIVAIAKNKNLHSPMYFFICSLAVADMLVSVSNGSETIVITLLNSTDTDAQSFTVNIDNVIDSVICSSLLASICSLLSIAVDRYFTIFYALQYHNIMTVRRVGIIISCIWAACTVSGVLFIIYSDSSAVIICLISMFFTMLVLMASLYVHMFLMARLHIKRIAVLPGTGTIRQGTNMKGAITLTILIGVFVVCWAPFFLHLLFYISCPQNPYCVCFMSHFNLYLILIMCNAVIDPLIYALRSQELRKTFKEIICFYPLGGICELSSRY

SMILES	Kd (Melanocortin receptor 4)	Kd (Melanocortin receptor 3)
C[C@@H]1NC(=O)[C@H](CC(N)=O)NC(=O)[C@H](Cc2ccccc2)NC(=O)[C@H](Cc2ccccc2)NC(=O)[C@H](CCCNC(=N)N)NC(=O)[C@@H](NC(=O)[C@@H](N)Cc2ccc(O)cc2)CC(=O)NC[C@@H](C(=O)N[C@@H](Cc2ccc(O)cc2)C(N)=O)NC(=O)[C@H](Cc2ccccc2)NC1=O [Tyr-c[Asp-Arg-Phe-Phe-Asn-Ala-Phe-Dpr]-Tyr-NH2]	1260 nM	–
C[C@@H]1NC(=O)[C@@H](CC(N)=O)NC(=O)[C@H](Cc2ccccc2)NC(=O)[C@@H](Cc2ccccc2)NC(=O)[C@H](CCCNC(=N)N)NC(=O)[C@@H](NC(=O)[C@@H](N)Cc2ccc(O)cc2)CC(=O)NC(C(=O)NN[C@H](Cc2ccc(O)cc2)C(=O)C(N)=O)NC(=O)C(=O)[C@@H](Cc2ccccc2)NC1=O (stereo partly drawn) [Tyr-c[Asp-Arg-Phe-Phe-Asn-Ala-Phe-Dpr]-Tyr-NH2]	–	2000 nM
